According to ChEMBL document CHEMBL4145611, “Discovery of Marinoquinolines as Potent and Fast-Acting Plasmodium falciparum Inhibitors with in Vivo Activity” (J Med Chem, 2018):
Activity calls are given as the source filed them. The calls are words filed in the database; no cut-off is given here.

Columns and labels:
Plasmodium berghei [1] = assay: Antiplasmodial activity against Plasmodium berghei NK65 infected in Swiss mouse assessed as reduction in parasitemia at 50 mg/kg, po administered via gavage for 3 consecutive days post infection measured on day 9 post infection relative to control; format: functional; parameters: scale not given: the % may be the effect or the level left
Method in brief: (§1)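 P. berghei NK65 suppressive test: adult Swiss outbred mice (20±2 g) inoculated ip with 1×10^5 infected red cells, randomized to groups, dosed daily for three days by oral gavage or ip injection with test compound at 50 mg/kg in 3% (v/v) DMSO; CQ 20 mg/kg and vehicle groups in parallel. Giemsa-stained tail-blood smears on days 5, 7, 9; inhibition = [(C−T)/C]×100 versus untreated control.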

Plasmodium falciparum [2] = assay: Antiplasmodial activity against chloroquine-sensitive schizont form of Plasmodium falciparum 3D7 infected in RBC after 72 hrs by SYBR green assay; format: functional, organism-based; conditions: 3D7, Erythrocyte
Method in brief: (§2)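 Sorbitol-synchronized 3D7 cultures of each stage (or asynchronous) diluted to 0.5% parasitemia, 2% hematocrit, exposed to graded compound concentrations (0.05% DMSO) for 72 h in triplicate. Read-out: lysis buffer (20 mM Tris pH 7.5, 5 mM EDTA, 0.008% saponin, 0.08% Triton X-100) with SYBR green I 1:20000, fluorescence 485/535 nm, uninfected erythrocytes as background; IC50 by curve fitting versus drug-free growth.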

Plasmodium falciparum [3] = assay: Antiplasmodial activity against chloroquine-sensitive asynchronous form of Plasmodium falciparum 3D7 infected in RBC after 72 hrs by SYBR green assay; format: functional, organism-based; conditions: 3D7, Erythrocyte; method in brief: as §2
Plasmodium falciparum [4] = assay: Antiplasmodial activity against chloroquine-sensitive ring form of Plasmodium falciparum 3D7 infected in RBC after 72 hrs by SYBR green assay; format: functional, organism-based; conditions: 3D7, Erythrocyte; method in brief: as §2
[5] = Therapeutic index, ratio of EC50 for human HepG2 cells to IC50 for chloroquine-sensitive blood parasite forms of Plasmodium falciparum 3D7; format: toxicity; conditions: read-out: TI
Plasmodium berghei [6] = assay: Antiplasmodial activity against Plasmodium berghei NK65 infected in Swiss mouse assessed as reduction in parasitemia at 50 mg/kg, po administered via gavage for 3 consecutive days post infection measured on day 5 post infection relative to control; format: functional; parameters: scale not given: the % may be the effect or the level left; method in brief: as §1
HepG2 = assay: Cytotoxicity against human HepG2 cells assessed as reduction in cell viability after 24 hrs by MTT assay; format: cell-based; conditions: HepG2, 24 h
Method in brief: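 HepG2 cells in RPMI-1640 with 10% heat-inactivated serum, seeded 5×10^3 per well, allowed to adhere 18 h at 37 °C, then exposed to compound (400–6.2 µM) for 24 h at 37 °C, 5% CO2. MTT (5 mg/mL) for 3 h, formazan dissolved in DMSO, absorbance 570 nm with 630 nm background; viability as percent of untreated control.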

Plasmodium falciparum [7] = assay: Antiplasmodial activity against chloroquine-sensitive blood parasite forms of Plasmodium falciparum 3D7 infected in RBC by SYBR green assay; format: functional, organism-based; conditions: 3D7, Erythrocyte, read-out: IC50
Method in brief: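 3D7 blood-stage cultures, sorbitol-synchronized twice beforehand, used at 5-10% parasitemia with >80% rings, diluted to 0.5% parasitemia and 2% hematocrit with graded compound (0.05% DMSO), triplicate; artesunate and chloroquine controls. SYBR green I lysis-buffer fluorescence at 485/535 nm; IC50 from curve fit relative to drug-free medium.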

[8] = Metabolic stability in rat liver microsomes assessed as compound remaining at 4 uM after 30 mins in presence of NADPH by HPLC analysis; format: ADME, microsome; conditions: read-out: Stability
Method in brief: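 Rat pooled liver microsomes (final 2 mg/mL protein) in 0.1 M phosphate buffer pH 7.4 with 30 mM MgCl2 and 10 mM NADPH; compounds at 4 µM final; verapamil 0.1 mM positive control. Reactions quenched with ice-cold acetonitrile at set times; parent remaining measured by LC-MS/MS; first-order depletion rate used to derive half-life.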

Plasmodium falciparum [9] = assay: Antiplasmodial activity against chloroquine-sensitive trophozoite form of Plasmodium falciparum 3D7 infected in RBC after 72 hrs by SYBR green assay; format: functional, organism-based; conditions: 3D7, Erythrocyte; method in brief: as §2
Plasmodium berghei [10] = assay: Antiplasmodial activity against Plasmodium berghei NK65 infected in Swiss mouse assessed as reduction in parasitemia at 50 mg/kg, po administered via gavage for 3 consecutive days post infection measured on day 7 post infection relative to control; format: functional; parameters: scale not given: the % may be the effect or the level left; method in brief: as §1
Plasmodium berghei [11] = assay: Antiplasmodial activity against Plasmodium berghei NK65 infected in Swiss mouse assessed as mouse survival at 50 mg/kg, po administered for 3 consecutive days post infection measured on day 9 post infection (reference value: 19 +/- 5 days); format: functional
Plasmodium falciparum [12] = assay: Antiplasmodial activity against early ring stage form of Plasmodium falciparum assessed as induction of alterations in parasite morphology at 10 times IC50 concentration after 8 to 16 hrs by microscopic analysis; format: functional, organism-based
Mus musculus [13] = assay: Toxicity in Swiss mouse assessed as survival at 1000 mg/kg, ip measured up to 30 days; format: organism-based; conditions: in vivo, 720 h
Method in brief: (§3)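 Single 1000 mg/kg dose given to mice by gavage or ip injection, 3 mice per group. Survival and body weight followed against untreated controls over 30 days of observation.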

Mus musculus [14] = assay: Toxicity in Swiss mouse assessed as effect on body weight at 1000 mg/kg, ip measured after 30 days; format: organism-based; conditions: in vivo, 720 h; method in brief: as §3

| SMILES | Activity (Plasmodium berghei [1]) [%] | IC50 (Plasmodium falciparum [2]) [µM] | IC50 (Plasmodium falciparum [3]) [µM] | IC50 (Plasmodium falciparum [4]) [µM] | selectivity ratio [5] | Activity (Plasmodium berghei [6]) [%] | EC50 (HepG2) [µM] | IC50 (Plasmodium falciparum [7]) [µM] | remaining at 0.5 h, 4 µM [8] [%] | IC50 (Plasmodium falciparum [9]) [µM] | Activity (Plasmodium berghei [10]) [%] | Survival (Plasmodium berghei [11]) [days] | Activity (Plasmodium falciparum [12]) | Activity (Mus musculus [13]) | Activity (Mus musculus [14]) |
| --- | --- | --- | --- | --- | --- | --- | --- | --- | --- | --- | --- | --- | --- | --- | --- |
| COc1ccc2c(c1)nc(CC(C)C)c1[nH]ccc12 | 0 | 0.4 | 0.42 | 0.5 | > 70 | 0 | 35 | 0.5 | 24 | 0.42 | 0 | 23 | Active |  |  |
| COc1ccc2c(c1)nc(-c1ccc(Cl)cc1)c1[nH]ccc12 | 0 | 0.5 | 0.46 | 0.6 | > 417 | 0 | > 250 | 0.6 | 15 | 0.38 | 0 | 22 | Active | Non-Toxic | Non-Toxic |
